This is an account of results in publication PMC12138108 (Acta Pharmaceutica Sinica. B, 2025).

For data set [1], the system named is 11 CpAMs-resistant mutant HBC (P25A, P25G, D29L, D29W, T33N, I105F, I105W, I105Y, T109A, V124W, V124F). Nature of the data set: Degradation of CpAMs-resistant mutant HBC in transfected HepG2 cells. It counts as cell-based, Hepatitis B virus (HBV). The following applies: 18 h, HyT-S7 6, NVR 3-778 3, 3TC 1 μmol/L. In short, it runs like this: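 HepG2 cells at about 80% confluence were transfected with 0.25 µg plasmid. The pCMV-HBC-derived plasmids carried P25A, P25G, D29A/D29L, D29W, T33N, I105F, I105W, I105Y or T109A; pHBV1.3-derived plasmids carried V124F/V124W. At 6 h post-transfection, medium was replaced with fresh medium or test compound (6 µmol/L) or comparators (1–3 µmol/L) for 18 h. Intracellular core protein was detected by Western blot against a GAPDH/β-actin loading control, with chemiluminescence read-out.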

A short description of data set [2]: Cytotoxicity on HepAD38 cells by cytopathic effect. The data set is classed as cell-based, Human. To be noted: human, HepAD38 cells, CC50, reduction of viability of HepAD38 cells by 50%, CPE method (Table 2). In short, it runs like this:
(§1)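 HepAD38 cells (tetracycline-inducible HBV) were maintained in DMEM with 10% FBS, 1 µg/mL tetracycline and 400 µg/mL G-418. Cells were plated overnight, then given serial dilutions of test compound without tetracycline. Cytotoxicity was read by the cytopathic effect method. CC50 is the concentration cutting viability by 50%, calculated by the Reed & Muench method.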
Background: Damage to the host cells serves as the signal in cytopathic effect assays.

The test system of data set [3] is HBV DNA replication in HepAD38 cells. The data set can be described thus: In vitro anti-HBV assay in HepAD38 cells. It counts as cell-based, Hepatitis B virus (HBV). The following applies: reduction of HBV DNA by 50% in HepAD38 cells, qPCR, 4 days incubation (Table 2). In short, it runs like this:
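HepAD38 cells were plated overnight, then exposed to serially diluted test compound without tetracycline for 4 days. Cytoplasmic HBV core DNA was extracted and quantified by real-time PCR. EC50 is relative to mock-treated controls, calculated by the Reed & Muench method.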
For orientation: Real-time PCR tracks product formation cycle by cycle.

A further data set addresses HBV core protein (HBC) (Hepatitis B virus genotype D subtype ayw, UniProt P03146). Nature of the data set: HBC degradation in HepAD38 cells by Western blot. The data set is classed as cell-based. To be noted: for HBC degradation activity (Western blot): tet-, maximum non-toxic concentration, 72 h. Background: Immunoblotting shows a protein as a band on a membrane.
A further data set concerns HepAD38 cells. The data set can be described thus: Cytotoxicity on HepAD38 cells by cytopathic effect. It counts as cell-based, Human. In short, it runs like this: as §1
Where [4] appears, read: Hepatitis B virus, HePAD38, 96 h.

Regarding `Nc1ccn([C@@H]2CS[C@H](CO)O2)c(=O)n1` [3TC, lamivudine], in data set [1], the “degradation of 11 mutant types of HBC” value is reported as “neither NVR 3-778 nor 3TC showed any degradation effect”.
For `O=C(COCCNC(=O)C(c1ccccc1)c1ccccc1)NC1CCN(S(=O)(=O)c2cc(C(=O)Nc3cc(F)c(F)c(F)c3)ccc2F)CC1` [HyT-S10, 3-((4-(2-(2-(2,2-Diphenylacetamido)ethoxy)acetamido)piperidin-1-yl)sulfonyl)-4-fluoro-N-(3,4,5-trifluorophenyl)benzamide], the CC50 in data set [2] was 20 µM. In data set [3] (setting [4]), this compound showed a concentration for a half-maximal effect (EC50) of 0.26 µM. In addition, the “HBC degradation activity (Western blot)” value at HBV core protein (HBC) was “still retains some degradation activity”.
On the same counts, the results for `O=C(CC1c2ccccc2-c2ccccc21)NCCOCC(=O)NC1CCN(S(=O)(=O)c2cc(C(=O)Nc3cc(F)c(F)c(F)c3)ccc2F)CC1` [HyT-S11, 3-((4-(2-(2-(2-(9H-Fluoren-9-yl)acetamido)ethoxy)acetamido)piperidin-1-yl)sulfonyl)-4-fluoro-N-(3,4,5-trifluorophenyl)benzamide] are 34.6 µM, 0.21 µM and “still retains some degradation activity”.
On the same counts, the results for `CC(C)Cc1ccc([C@H](C)C(=O)NCCOCC(=O)NC2CCN(S(=O)(=O)c3cc(C(=O)Nc4cc(F)c(F)c(F)c4)ccc3F)CC2)cc1` [HyT-S13, (S)-4-Fluoro-3-((4-(2-(2-(2-(4-isobutylphenyl)propanamido)ethoxy)acetamido)piperidin-1-yl)sulfonyl)-N-(3,4,5-trifluorophenyl)benzamide] are 11.6 µM, 0.59 µM and “still retains some degradation activity”.
As to `CC(C)[C@@H]1CC[C@@H](C)C[C@H]1OCC(=O)NCCOCC(=O)NC1CCN(S(=O)(=O)c2cc(C(=O)Nc3cc(F)c(F)c(F)c3)ccc2F)CC1` [HyT-S14, 4-Fluoro-3-((4-(2-(2-(2-(((1R,2S,5R)-2-isopropyl-5-methylcyclohexyl)oxy)acetamido)ethoxy)acetamido)piperidin-1-yl)sulfonyl)-N-(3,4,5-trifluorophenyl)benzamide], it took 11.6 µM to reach half-maximal cytotoxicity in data set [2] (CC50). In data set [3] (setting [4]), a half-maximal effect (EC50) was put at 0.29 µM. Besides, the “HBC degradation activity (Western blot)” value on HBV core protein (HBC) is given as “still retains some degradation activity”.
Compound `CC(C)(C)OC(=O)/N=C(\NCCC[C@H](NC(=O)OC(C)(C)C)C(=O)NCCOCC(=O)NC1CCN(S(=O)(=O)c2cc(C(=O)Nc3cc(F)c(F)c(F)c3)ccc2F)CC1)NC(=O)OC(C)(C)C` [HyT-S15, 2-Methylpropan-2-yl {[(6E,11S)-18-({1-[(2-fluoro-5-{[(3,4,5-trifluorophenyl)amino]carbonyl}phenyl)dioxo-λ6-sulfanyl]hexahydropyridin-4-yl}amino)-2,2-dimethyl-11-({[(2-methylprop-2-yl)oxy]carbonyl}amino)-4,12,18-trioxo-3,16-dioxa-5,7,13-triazaoctadecan-6-ylidene]amino}methanoate] yielded a half-maximal cytotoxic concentration (CC50) in data set [2] of 60 µM. Further, the “maximum non-toxic concentration by CPE method” value in the data set on HepAD38 cells (HepAD38 cells, concentration used in the degradation test) worked out at 20 µmol/L. The response in data set [3] (setting [4]) was half-maximal at 0.45 µM (EC50). Besides, the “HBC degradation activity (Western blot)” value at HBV core protein (HBC) was “still retains some degradation activity”.
As for `NCCOCC(=O)NC1CCN(S(=O)(=O)c2cc(C(=O)Nc3cc(F)c(F)c(F)c3)ccc2F)CC1` [SP-O-7, 3-((4-(2-(2-Aminoethoxy)acetamido)piperidin-1-yl)sulfonyl)-4-fluoro-N-(3,4,5-trifluorophenyl)benzamide], the “HBC degradation (Western blot)” value at HBV core protein (HBC) (20 μmol/L, 24 h) is given as “unable to induce degradation of HBC”.
For “N^1-(Bicyclo[2.2.1]hept-2-en-1-ylmethyl)-N^6-(1-((2-fluoro-5-((3,4,5-trifluorophenyl)carbamoyl)phenyl)sulfonyl)piperidin-4-yl)adipamide [HyT-S12]”, the 50% cytotoxic concentration (CC50) in the data set on HepAD38 cells (reduction of viability of HepAD38 cells by 50%, CPE method (Table 2)) came to 28.8 µM. The compound also displayed an EC50 in data set [3] of 0.22 µM.

A word on the CC50: it is the concentration that lowers cell viability or growth by half. A low value points to harm at low concentration. Broadly, the EC50 is the concentration needed to bring the measured effect to its halfway point. A lower EC50 goes with higher potency in that assay.
